Activity calls are given as the source filed them. The calls are words filed in the database; no cut-off is given here.
Assays:
HepG2 [1] = experiment: Induction of apoptosis in human HepG2 cells after 72 hrs by Annexin V-APC/7-AAD or propidium iodide staining-based flow cytometric analysis; assay type: functional, cell-based
HepG2 [2] = experiment: Induction of apoptosis in human HepG2 cells assessed as reduction in HO-2 expression levels at 2 uM after 24 hrs by membrane-based sandwich immunoassay; assay type: functional, cell-based
Outline: (§1)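 HepG2 cells treated at 2 μM for 24 h; protein extracts prepared per the kit protocol. Relative levels of 35 apoptosis-related proteins measured with a human apoptosis antibody array.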

HepG2 [3] = experiment: Cell cycle arrest in human HepG2 cells assessed as accumulation at S phase at 0.6 uM after 72 hrs by propidium iodide staining-based flow cytometric analysis (reference value: 44.6%); assay type: functional
Outline: (§2)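 Concentrations used were 0, 0.3, 0.6 and 1.2 μM in HepG2 and 0, 0.16, 0.31 and 1.25 μM in PC-3, with untreated cells as control, for 72 h. Cells were trypsinized, washed in PBS, fixed in cold ethanol at 4 °C overnight, then incubated 30 min in PBS containing RNase A and propidium iodide. DNA content was read by flow cytometry to give phase distribution.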

HepG2 [4] = experiment: Induction of apoptosis in human HepG2 cells assessed as viable cells at 0.6 uM after 72 hrs by Annexin V-APC/7-AAD or propidium iodide staining-based flow cytometric analysis (reference value: 90.08%); assay type: functional; conditions: HepG2, 72 h, read-out: Activity
HepG2 [5] = experiment: Cell cycle arrest in human HepG2 cells assessed as accumulation at G1 phase at 1.2 uM after 72 hrs by propidium iodide staining-based flow cytometric analysis (reference value: 34%); assay type: functional; outline: as §2
HepG2 [6] = experiment: Cell cycle arrest in human HepG2 cells assessed as accumulation at G2/M phase at 0.3 uM after 72 hrs by propidium iodide staining-based flow cytometric analysis (reference value: 21.4%); assay type: functional; outline: as §2
HepG2 [7] = experiment: Induction of apoptosis in human HepG2 cells assessed as necrotic cells at 1.2 uM after 72 hrs by Annexin V-APC/7-AAD or propidium iodide staining-based flow cytometric analysis (reference value: 1.87%); assay type: functional
HepG2 [8] = experiment: Induction of apoptosis in human HepG2 cells assessed as reduction in Hsp70 expression levels at 2 uM after 24 hrs by membrane-based sandwich immunoassay; assay type: functional, cell-based; outline: as §1
HepG2 [9] = experiment: Induction of apoptosis in human HepG2 cells assessed as late apoptotic cells at 0.6 uM after 72 hrs by Annexin V-APC/7-AAD or propidium iodide staining-based flow cytometric analysis (reference value: 4.14%); assay type: functional
HepG2 [10] = experiment: Induction of apoptosis in human HepG2 cells assessed as late apoptotic cells at 1.2 uM after 72 hrs by Annexin V-APC/7-AAD or propidium iodide staining-based flow cytometric analysis (reference value: 4.14%); assay type: functional
HepG2 [11] = experiment: Induction of apoptosis in human HepG2 cells assessed as viable cells at 1.2 uM after 72 hrs by Annexin V-APC/7-AAD or propidium iodide staining-based flow cytometric analysis (reference value: 90.08%); assay type: functional; conditions: HepG2, 72 h, read-out: Activity
HepG2 [12] = experiment: Induction of apoptosis in human HepG2 cells assessed as reduction in HO-1 expression levels at 2 uM after 24 hrs by membrane-based sandwich immunoassay; assay type: functional, cell-based; outline: as §1
HepG2 [13] = experiment: Induction of apoptosis in human HepG2 cells assessed as nuclear fragmentation at 1.2 uM after 48 hrs by Hoechst 33258 staining-based fluorescent microscopic analysis; assay type: functional, cell-based
Outline: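 HepG2 cells grown on coverslips were treated for 48 h at 0.3, 0.6 or 1.2 μM, then fixed in 4% paraformaldehyde for 10 min. After PBS washes, cells were stained with Hoechst 33258 for 5 min and washed again. Nuclear morphology was examined by fluorescence imaging at 350 nm excitation and 460 nm emission.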

HepG2 [14] = experiment: Induction of apoptosis in human HepG2 cells assessed as reduction in mitochondrial membrane potential after 48 hrs by JC-1 staining-based flow cytometric analysis; assay type: functional, cell-based
Outline: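 HepG2 cells cultured overnight, then incubated in triplicate with 0, 0.3, 0.6 or 1.2 μM, or vehicle, for 48 h. Stained with the cationic dye JC-1. Flow cytometry gave the percentage of cells with healthy versus collapsed mitochondrial membrane potential.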

HepG2 [15] = experiment: Cell cycle arrest in human HepG2 cells assessed as accumulation at S phase at 1.2 uM after 72 hrs by propidium iodide staining-based flow cytometric analysis (reference value: 44.6%); assay type: functional; outline: as §2
HepG2 [16] = experiment: Cell cycle arrest in human HepG2 cells assessed as accumulation at G1 phase at 0.6 uM after 72 hrs by propidium iodide staining-based flow cytometric analysis (reference value: 34%); assay type: functional; outline: as §2
HepG2 [17] = experiment: Induction of apoptosis in human HepG2 cells assessed as late apoptotic cells at 0.3 uM after 72 hrs by Annexin V-APC/7-AAD or propidium iodide staining-based flow cytometric analysis (reference value: 4.14%); assay type: functional
L02 [18] = experiment: Induction of apoptosis in human LO2 cells assessed as late apoptotic cells at 1.2 uM after 72 hrs by Annexin V-FITC/7-AAD or propidium iodide staining-based flow cytometric analysis (reference value: 0.11%); assay type: cell-based; conditions: l02, 72 h
HepG2 [19] = experiment: Cell cycle arrest in human HepG2 cells assessed as accumulation at G1 phase at 0.3 uM after 72 hrs by propidium iodide staining-based flow cytometric analysis (reference value: 34%); assay type: functional; outline: as §2
HepG2 [20] = experiment: Induction of apoptosis in human HepG2 cells assessed as necrotic cells at 0.6 uM after 72 hrs by Annexin V-APC/7-AAD or propidium iodide staining-based flow cytometric analysis (reference value: 1.87%); assay type: functional
PC-3 [21] = experiment: Cell cycle arrest in human PC3 cells assessed as accumulation at G1 phase at 0.31 uM after 72 hrs by propidium iodide staining-based flow cytometric analysis (reference value: 53.36%); assay type: functional; outline: as §2
PC-3 [22] = experiment: Cell cycle arrest in human PC3 cells assessed as accumulation at G2/M phase at 0.31 uM after 72 hrs by propidium iodide staining-based flow cytometric analysis (reference value: 10.19%); assay type: functional; outline: as §2
[23] = Induction of apoptosis in human LO2 cells assessed as viable cells at 1.25 uM after 72 hrs by Annexin V-FITC/7-AAD or propidium iodide staining-based flow cytometric analysis (reference value: 94.26%); assay type: cell-based, L02; conditions: read-out: Activity
PC-3 [24] = experiment: Induction of apoptosis in human PC3 cells assessed as rupture of cell membrane at 0.16 to 1.25 uM after 48 hrs by Hoechst 33258 staining-based fluorescent microscopic analysis; assay type: functional
Outline: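 PC-3 cells grown on sterile cover slips were exposed to 0, 0.16, 0.31 or 1.25 μM, or vehicle, for 48 h. Then fixed with 4% paraformaldehyde for 10 min, washed twice in PBS, stained with Hoechst 33258 for 5 min and washed again. Nuclei imaged at 350 nm excitation and 460 nm emission.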

PC-3 [25] = experiment: Induction of apoptosis in human PC3 cells assessed as viable cells at 0.31 uM after 72 hrs by Annexin V-APC/7-AAD or propidium iodide staining-based flow cytometric analysis (reference value: 88.74%); assay type: functional; conditions: PC-3, 72 h, read-out: Activity
PC-3 [26] = experiment: Induction of apoptosis in human PC3 cells after 72 hrs by Annexin V-APC/7-AAD or propidium iodide staining-based flow cytometric analysis; assay type: functional, cell-based
L02 [27] = experiment: Induction of apoptosis in human LO2 cells assessed as late apoptotic cells at 1.25 uM after 72 hrs by Annexin V-FITC/7-AAD or propidium iodide staining-based flow cytometric analysis (reference value: 0.11%); assay type: cell-based; conditions: l02, 72 h

O=C(NCCCOc1no[n+]([O-])c1S(=O)(=O)c1ccccc1)[C@H]1O[C@@H](Oc2cc3oc(-c4ccc(OCc5ccccc5)cc4)cc(=O)c3c(O)c2OCc2ccccc2)[C@H](O)[C@@H](O)[C@@H]1O
Activity (HepG2 [1]): Dose-dependent effect | Activity (HepG2 [2]): Active | Activity (HepG2 [3]): 50.45% | viability at 0.6 µM (HepG2 [4]): 64.6% | Activity (HepG2 [5]): 27.12% | Activity (HepG2 [6]): 20.73% | Activity (HepG2 [7]): 5.62% | Activity (HepG2 [8]): Active | Activity (HepG2 [9]): 19.97% | Activity (HepG2 [10]): 39.16% | viability at 1.2 µM (HepG2 [11]): 41.8% | Activity (HepG2 [12]): Active | Activity (HepG2 [13]): Active | Activity (HepG2 [14]): Dose-dependent effect | Activity (HepG2 [15]): 69.63% | Activity (HepG2 [16]): 32.02% | Activity (HepG2 [17]): 13.5% | Activity (L02 [18]): 2.76% | Activity (HepG2 [19]): 32.13% | Activity (HepG2 [20]): 2.31%

COc1ccc(-c2cc(=O)c3c(O)c(OC)c(O[C@@H]4O[C@H](C(=O)NCCOc5no[n+]([O-])c5S(=O)(=O)c5ccccc5)[C@@H](O)[C@H](O)[C@H]4O)cc3o2)cc1
Activity (PC-3 [21]): 43.22% | Activity (PC-3 [22]): 13.48% | viability at 72 h, 1.25 µM [23]: 78.4% | Activity (PC-3 [24]): Active | viability at 0.31 µM (PC-3 [25]): 61.6% | Activity (PC-3 [26]): Dose-dependent effect | Activity (L02 [27]): 2.95%

From ChEMBL document CHEMBL4052629, “Scutellarin derivatives as apoptosis inducers: Design, synthesis and biological evaluation” (Eur J Med Chem, 2017)
